Compound activity deposited in PubChem by Johns Hopkins Ion Channel Center.
RGS4 pot: potentiators or activators of RGS4 | HEK293 M3R/inducible RGS4, carbachol calcium flux Fluo4; hits give low values | B-score at 10 µM | 310,000 tested, 0.92% active | AID 463111;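 active = B-score of the integrated calcium signal more than 4 SD below the library mean, with starting fluorescence not abnormally high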;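 also: negative B-score means reduced calcium response which marks RGS4 activation or potentiation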
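System: HEK293 FlpIn-TREx cells, stable M3R, doxycycline-inducible RGS4. Timing: overnight RGS4 induction, 30 min dye load 37 °C, 20 min compound RT. Also added: carbachol, ECmax concentration. Measured by: Fluo4 fluorescence kinetic imaging of calcium. Evaluation: integrated calcium ratio converted to B score.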
MrgX1 antag: blocks BAM8-22 activation of human MrgX1 receptor. MRGX1-HEK293 calcium flux, Fluo-4, BAM8-22 antagonism; hits give low values. 310,000 tested, 1.3% active. B-score at 10 µM. Q96LB2;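 active = calcium-response B-score plate-corrected more than 3 library SD below zero, starting fluorescence within 5 deviations, no agonist response on first addition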;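 also: peak minus trough fluorescence over baseline after final BAM8-22 challenge near maximal dose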
Target sequence (Q96LB2 whole entry, looked up): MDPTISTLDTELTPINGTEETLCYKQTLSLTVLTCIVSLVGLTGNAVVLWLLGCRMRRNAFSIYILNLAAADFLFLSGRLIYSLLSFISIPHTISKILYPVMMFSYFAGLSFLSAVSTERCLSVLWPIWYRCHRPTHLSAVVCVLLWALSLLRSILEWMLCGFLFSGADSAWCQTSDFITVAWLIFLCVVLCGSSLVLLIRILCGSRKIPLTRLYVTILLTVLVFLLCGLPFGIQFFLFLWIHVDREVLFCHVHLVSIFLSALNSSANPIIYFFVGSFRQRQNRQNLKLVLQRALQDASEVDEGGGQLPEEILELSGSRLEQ
RGS4 block: human RGS4 inhibition; P49798; HEK293 M3R/RGS4 inducible, Fluo-4 calcium flux; hits give high values; triggered by carbachol at its EC20; B-score at 10 µM; 310,000 tested, 0.45% active; AID 463165;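 active = B-score, a plate-corrected calcium signal, over three deviations above library mean, with baseline fluorescence within five deviations of library mean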;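 also: RGS4 expression induced by doxycycline in cells with stable M3 receptor; B-score is computed from the integrated fluorescence ratio over baseline after carbachol; higher B-score means a larger calcium signal and so more RGS4 inhibition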
Target sequence (P49798 whole entry, looked up): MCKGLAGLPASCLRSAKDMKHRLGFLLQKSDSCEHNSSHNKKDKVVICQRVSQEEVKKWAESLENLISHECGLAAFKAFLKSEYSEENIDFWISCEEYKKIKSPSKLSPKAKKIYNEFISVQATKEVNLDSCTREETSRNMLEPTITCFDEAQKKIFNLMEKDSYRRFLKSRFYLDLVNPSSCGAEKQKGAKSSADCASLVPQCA
MrgX1 ag: agonists of human MrgX1 receptor. Q96LB2. MrgX1-HEK293 cells, Fluo-4 calcium fluorescence, agonist mode; hits give high values. B-score at 10 µM. 310,000 tested, 0.44% active;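 active = calcium response B-score plate-corrected fluorescence ratio at least 3 library SD, with starting fluorescence B-score inside 5 SD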
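Material: MrgX1-expressing HEK293 cells / Dosing: compound as first of three additions / Incubation: overnight seeding, then 1 h dark dye loading / Signal: Fluo-4 NW calcium fluorescence / Evaluation: B-scored fluorescence response ratio / Benchmarks: positive and negative control wells on each plate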
MrgX1 allo act: allosterically activates human MrgX1 receptor signaling; B-score at 10 µM; AID 588675; Q96LB2; MrgX1-HEK293, Fluo-4 calcium flux, FDSS; hits give high values; 310,000 tested, 0.63% active;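 active = plate-corrected calcium response at least 3 library SD above typical, normal starting fluorescence, not activating the receptor alone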;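 also: compound read alongside a low EC10 to EC30 dose of BAM8-22 agonist; peak minus trough fluorescence over baseline measured at the second addition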
RGS4 act valid: confirmation of RGS4 activators; shares compounds with RGS4 pot; HEK293 M3R/RGS4 inducible, carbachol calcium flux Fluo4; inhibition, % at 10 µM; 1,100 tested, 89% active; AID 602282;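 active = inhibition above 3 SD of the buffer control wells, cut at about 41% in these data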;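 also: signal is the integrated peak-minus-minimum Fluo4 fluorescence over baseline ratio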
M3R Ca counter: counter-screen for RGS4 activators: effect in non-induced cells | HEK293 M3R non-induced RGS4, Fluo4 calcium flux; after carbachol challenge at its EC90 | shares compounds with RGS4 pot | 1,100 tested, 82% active | inhibition, % at 10 µM;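 active = inhibition exceeding 3 SD of buffer-only control wells, cut at about 26% in these data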;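 also: percent drop in integrated peak-minus-baseline over baseline Fluo4 ratio after carbachol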
RGS4 block valid: RGS4 inhibitor validation | shares compounds with RGS4 block | HEK293 M3R/RGS4, carbachol calcium Fluo-4 fluorescence; carbachol added at its EC20; 0 = buffer wells, 100 = carbachol control | calcium response, % at 10 µM | 1,700 tested, 65% active | AID 492999;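 active = duplicate-averaged calcium response above the buffer-only control mean plus 5 SD of those controls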;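 also: integrated fluorescence ratio F max minus min over baseline F0; higher response in RGS4-induced cells means RGS4 inhibition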
M3R Ca ctr: non-induced cell nonspecific activity of RGS4 inhibitors | activity (percent), % at 10 µM | AID 493000 | 1,900 tested, 20% active | shares compounds with RGS4 block | HEK293 M3R non-induced, carbachol calcium Fluo-4; submaximal (EC20) carbachol stimulus; buffer wells 0%, carbachol control wells 100%; call rule not given here;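 also: RGS4 induction absent so cells express M3R without RGS4; higher means more calcium signal and flags a non-specific hit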
RGS4 inh ctr2: signal in non-induced cells without carbachol, RGS4 inhibitor counter-screen; shares compounds with RGS4 block; HEK293 M3R/RGS4 non-induced, Fluo-4 calcium, no carbachol; normalised: buffer wells 0%, carbachol wells 100%; calcium response (agonist-mode artifact), % at 10 µM; 1,900 tested, 22% active;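 active = duplicate-averaged calcium rise in uninduced cells above buffer wells' mean plus 5 SD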
MrgX1 antag conf: reconfirmed antagonist of human MrgX1 receptor signaling. shares compounds with MrgX1 antag. MrgX1-HEK293, BAM8-22 calcium flux, Fluo-4; hits give low values. remaining BAM8-22 calcium response % of control (hits give low values), % at 10 µM. 2,300 tested, 19% active;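 active = remaining agonist calcium response no higher than 100% minus 3 SD of agonist-only control wells, with starting fluorescence near control levels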;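 also: agonist BAM8-22 given at a near maximal EC90 to ECmax level; peak minus minimum fluorescence divided by baseline after agonist addition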
HEK293 Ca flux: MrgX1 antagonist counter-screen hit in parental HEK293 cells | shares compounds with MrgX1 antag | Fluo-4 calcium fluorescence, FDSS | fluorescence ratio F(max-min)/F0 at 10 µM | 4,000 tested, 2% active | AID 624111;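 active = duplicate-averaged calcium fluorescence ratio at least three times the standard deviation of buffer wells, a nonspecific response in parental cells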
HEK293 Ca counter: activity in parental HEK293 cells without MrgX1. parental HEK293 calcium flux, Fluo-4 fluorescence ratio; hits give high values. 4,000 tested, 0.4% active. shares compounds with MrgX1 antag. fluorescence ratio F(max-min)/F0 at 10 µM;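 active = calcium fluorescence ratio, averaged over duplicates, at least 3 SD of the buffer-well ratio, meaning a nonspecific response in receptor-free cells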;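 also: untransfected parental HEK293 lacking MrgX1 used as counterscreen for MrgX1 allosteric activators; fluorescence change taken during the second addition on a kinetic imager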
HEK293 Ca cntr2: counter-screen for MrgX1 activators: effect in parental HEK293 cells; shares compounds with MrgX1 antag; Fluo-4 calcium fluorescence (FDSS); hits give high values; fluorescence ratio F(max-min)/F0 at 10 µM; 4,000 tested, 8.7% active; AID 624115;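 active = calcium fluorescence ratio at least three times the spread of buffer wells, meaning a non-specific response in parental cells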
* hit, by the source's call; i = inactive; . = not tested or not shown. A selection: hits, their analogues and other compounds. The true share with any hit is near 3.5%.

SMILES	RGS4 pot	MrgX1 antag	RGS4 block	MrgX1 ag	MrgX1 allo act	RGS4 act valid	M3R Ca counter	others
Cc1nn(Cc2ccccc2)c(C)c1C=C1C(=O)NC(=O)NC1=O	i	i	i	i	i	.	.	RGS4 block valid=i;M3R Ca ctr=i;RGS4 inh ctr2=i
Cc1c(C=O)c2ccccc2n1Cc1ccccc1F	i	-11*	i	i	i	.	.	MrgX1 antag conf=i;HEK293 Ca flux=i;HEK293 Ca counter=i;HEK293 Ca cntr2=i
CCCCn1c(O)c(C(C)=NCc2cc(OC)cc(OC)c2)c(=O)[nH]c1=O	i	-6.8*	i	i	i	.	.	MrgX1 antag conf=i;HEK293 Ca flux=i;HEK293 Ca counter=i;HEK293 Ca cntr2=i
C[C@H]1CCCC(=O)CCC/C=C/c2cc(O)cc(O)c2C(=O)O1	i	i	8.2*	i	i	.	.	RGS4 block valid=35%*;M3R Ca ctr=i;RGS4 inh ctr2=i
CN1CCC(O)(c2ccc(Cl)cc2)C(C(=O)c2ccc(Cl)cc2)C1 (centres undefined)	-9.6*	i	i	i	i	94*	66*
O=C1NC(=O)N(c2ccccc2)C(=O)/C1=C\C=C\c1ccccc1	i	i	16*	i	i	.	.	RGS4 block valid=114%*;M3R Ca ctr=31%*;RGS4 inh ctr2=24%*
CC(N)Cc1c[nH]c2cc3c(cc12)OCCO3 (centres undefined)	i	i	i	i	i	.	.
CN(C)C(=O)Oc1ccc(OCc2nc3ccccc3[nH]2)cc1	i	i	i	i	i	.	.
CN1CCc2cc(O)cc3c2[C@H]1Cc1ccc(O)c(O)c1-3	i	i	7.3*	i	i	.	.	RGS4 block valid=30%*;M3R Ca ctr=i;RGS4 inh ctr2=i
CCN(CC)c1ccc(/C=C/[N+](=O)[O-])cc1	i	i	10*	i	i	.	.	RGS4 block valid=29%*;M3R Ca ctr=i;RGS4 inh ctr2=580%*
O=c1[nH]c(=O)n(-c2ccccc2)c(O)c1/C=C1/C(c2ccccc2)=Nc2ccccc21	i	i	9.1*	42*	i	.	.	RGS4 block valid=30%*;M3R Ca ctr=i;RGS4 inh ctr2=16%*
Clc1ccc(OCC#CCN2CCCC2)cc1	-9.6*	i	i	i	i	54*	0
NC(CC(=O)O)C1CCCCC1 (centres undefined)	i	-7*	i	i	i	.	.	MrgX1 antag conf=i;HEK293 Ca flux=i;HEK293 Ca counter=i;HEK293 Ca cntr2=i
CC(C)CN1CCN(Cc2ccc(C(F)(F)F)cc2)CC1CCO (centres undefined)	i	i	i	i	i	.	.
CC(Cc1ccc(O)cc1)NCC(O)c1cc(O)cc(O)c1 (centres undefined)	i	i	5.7*	i	i	.	.	RGS4 block valid=30%*;M3R Ca ctr=i;RGS4 inh ctr2=73%*
CC(C)CC(=O)Nc1ccc(S(=O)(=O)N2CC3CC(C2)c2cccc(=O)n2C3)cc1 (centres undefined)	i	i	i	i	i	.	.
CCCCCSc1cc(O)c(C(CNC)C(C)C)cc1OC (centres undefined)	i	i	i	i	i	.	.
O=C1NC(=O)N(Cc2ccc(F)cc2)C(=O)/C1=C\c1ccc([N+](=O)[O-])s1	i	i	6.3*	i	i	.	.	RGS4 block valid=20%*;M3R Ca ctr=i;RGS4 inh ctr2=i
CCC1(OC(=O)c2ccccc2)CC(C)N(C)CC1C (centres undefined)	i	i	i	i	i	.	.
Cc1cc(Cl)ccc1C(=O)C1CCCN(C2CCSCC2)C1 (centres undefined)	-10*	i	i	i	i	90*	69*
CCN1C(=O)NC(=O)/C(=C\c2cn(CC(=O)N3CCCC3)c3ccccc23)C1=O	i	i	i	i	i	.	.
CC1CN=C(Nc2cccc3ccccc23)S1 (centres undefined)	-8.5*	i	i	i	i	0	0
COc1ccc(-n2c(-c3ccc(C)cc3)nc3ccccc3c2=O)cc1	i	i	i	i	i	.	.
Nc1ncc2[nH]cnc2n1	i	i	i	i	i	.	.
Cc1nc2ccc(Br)cc2c(=O)n1-c1ccc([N+](=O)[O-])c(C(F)(F)F)c1	i	i	i	i	i	.	.
SMILES	RGS4 pot	MrgX1 antag	RGS4 block	MrgX1 ag	MrgX1 allo act	RGS4 act valid	M3R Ca counter	others
CN1CCc2cc3c(c4c2C1Cc1ccccc1-4)OCO3 (centres undefined)	-7.8*	-6.6*	i	i	i	0	0	MrgX1 antag conf=i;HEK293 Ca flux=i;HEK293 Ca counter=i;HEK293 Ca cntr2=i
Cc1cc(=O)oc2c(C)c(OCC(=O)N3C[C@H]4C[C@@H](C3)c3cccc(=O)n3C4)ccc12	i	i	i	i	i	.	.
CC1CN=C(Nc2ccccc2)S1 (centres undefined)	i	i	i	i	i	.	.
CN(CC1COc2ccccc2O1)c1nc(-c2cccnc2)nc2ccccc12 (centres undefined)	-10*	i	i	i	i	90*	93*
CC(=O)Nc1ccccc1OP1(=O)COc2ccccc2OC1	i	i	i	i	i	.	.
COc1ccc(CN2CCCC(C(=O)c3ccc(Cl)cc3)C2)c(OC)c1 (centres undefined)	i	i	i	i	i	.	.
O=c1[nH]c(=S)n(-c2ccccc2Cl)c(O)c1C=NCCN1CCNCC1	i	i	i	i	i	.	.
